A word on the TD50: it is the 50% point of the dose-response relation for the toxic effect studied. The ED50 is the dose at which the effect has come halfway, by size or by number of responders.

The source made the active and inactive calls. The calls are words filed in the database; no cut-off is given here.

The source of these data is ChEMBL document CHEMBL1125741, “Synthesis and anticonvulsant activity of imidooxy derivatives” (J Med Chem, 1991).

A short description of series [1]: Time of peak effect (TPE) for toxicity. Details: unit not given here. The essentials: (§1)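 Phase II quantitation, drug given ip. ED50 in the MES or scMet test was taken at the time of peak effect, with the peak time set in MES for some compounds and in scMet for others. Rotorod TD50 was taken at the time of peak neurologic deficit. Values are in mg/kg with 95% confidence limits. Protective index is TD50/ED50.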

The nature of series [2]: Time of peak effect (TPE) for activity. Type of series: ADME. Details: unit not given here. The gist of the method: as §1
The nature of series [3]: Protective index which is the ratio of TD50 to ED50 of in maximal electroshock test. In kind it is functional. The essentials: as §1
On the technique in general: The maximal electroshock test induces tonic seizures with an electrical stimulus.

The nature of series [4]: Protective index which is the ratio of TD50 to ED50 of against subcutaneous pentylenetetrazole test. In kind it is functional. The gist of the method:
as §1

Series [5] is described as follows: Compound was evaluated for toxic dose at peak neurologic deficit after intraperitoneal administration of the compound. In kind it is ADME, organism-based, Gallus gallus. Particulars: chicken, in vivo, ip. The essentials:
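Mice received compound dissolved or suspended in 30% polyethylene glycol 400 by intraperitoneal injection. Neurological toxicity was scored as failure on the rotorod test. Testing was run through the NINCDS Antiepileptic Drug Development Program.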

Series [6] relates to Gallus gallus. Put plainly: Toxicity test (number of animals exhibiting toxicity / number of animals tested) at a dose of 30 mg/kg after 2 hr; 8/8. Type of series: organism-based. Also on record: dose 30 mg/kg. Particulars: chicken, in vivo.
In series [7] the test system is Gallus gallus. Put plainly: Toxicity test (number of animals exhibiting toxicity / number of animals tested) at a dose of 30 mg/kg after 6 h; 8/8. Type of series: organism-based. Details: dose 30 mg/kg. Particulars: chicken, in vivo.
Series [8] concerns Gallus gallus. Nature of the series: Subcutaneous pentylenetetrazole test (ScMet) (number of animals protected / number of animals tested) at a dose of 30 mg/kg after 1 hr; 8/8. Type of series: functional.
In series [9] the test system is Gallus gallus. Nature of the series: Toxicity test (number of animals exhibiting toxicity / number of animals tested) at a dose of 30 mg/kg after 4 hr; 8/8. In kind it is organism-based. Also on record: dose 30 mg/kg. Particulars: chicken, in vivo.
The test system of series [10] is Gallus gallus. Nature of the series: Toxicity test (number of animals exhibiting toxicity / number of animals tested) at a dose of 30 mg/kg after 1 hr; 1/8. Type of series: organism-based. Also on record: dose 30 mg/kg. Particulars: chicken, in vivo.
For series [11], the system named is Gallus gallus. Nature of the series: Toxicity test (number of animals exhibiting toxicity / number of animals tested) at a dose of 30 mg/kg after 0.50 hr; 0/8. Type of series: organism-based. Details: dose 30 mg/kg. Particulars: chicken, in vivo, 0.5 h.
The subject of series [12] is Gallus gallus. Put plainly: Subcutaneous pentylenetetrazole test (ScMet) (number of animals protected / number of animals tested) at a dose of 30 mg/kg after 0.25 hr; 4/8. Type of series: functional.
The test system of series [13] is Gallus gallus. Put plainly: Toxicity test (number of animals exhibiting toxicity / number of animals tested) at a dose of 50 mg/kg after 1 hr; 7/8. In kind it is organism-based. Also on record: dose 50 mg/kg. The settings on record: chicken, in vivo.
For series [14], the system named is Gallus gallus. Put plainly: Subcutaneous pentylenetetrazole test (ScMet) (number of animals protected / number of animals tested) at a dose of 30 mg/kg after 0.50 hr; 4/8. In kind it is functional.
Series [15] relates to Gallus gallus. Put plainly: Toxicity test (number of animals exhibiting toxicity / number of animals tested) at a dose of 50 mg/kg after 2 hr; 6/8. Particulars: chicken, in vivo. Details: dose 50 mg/kg. Type of series: organism-based.
Series [16] relates to Gallus gallus. Put plainly: Subcutaneous pentylenetetrazole test (ScMet) (number of animals protected / number of animals tested) at a dose of 30 mg/kg after 2 hr; 8/8. In kind it is functional.
Series [17] has as its system Gallus gallus. Nature of the series: Toxicity test (number of animals exhibiting toxicity / number of animals tested) at a dose of 50 mg/kg after 0.50 hr; 4/8. Type of series: organism-based. Details: dose 50 mg/kg. The settings on record: chicken, in vivo, 0.5 h.
The test system of series [18] is Gallus gallus. Nature of the series: Toxicity test (number of animals exhibiting toxicity / number of animals tested) at a dose of 30 mg/kg after 0.25 hr; 0/8. Type of series: organism-based. Details: dose 30 mg/kg. Particulars: chicken, in vivo.
Series [19] has as its system Gallus gallus. Nature of the series: Anticonvulsant activity by subcutaneous pentylenetetrazole test at a dose of 300 mg/kg against young chicks after 30 min; 0/0. In kind it is functional.
The test system of series [20] is Gallus gallus. Nature of the series: Anticonvulsant activity by subcutaneous pentylenetetrazole test at a dose of 30 mg/kg against young chicks after 30 min; 1/1. Type of series: functional.
For series [21], the system named is Gallus gallus. Nature of the series: Anticonvulsant activity by subcutaneous pentylenetetrazole test at a dose of 30 mg/kg against young chicks after 4 hr; 1/1. Type of series: functional.
The subject of series [22] is Gallus gallus. Put plainly: Anticonvulsant activity by maximal electroshock test at a dose of 300 mg/kg against young chicks after 30 min; 1/1. Type of series: functional.
Series [23] deals with Gallus gallus. Nature of the series: Anticonvulsant activity by subcutaneous pentylenetetrazole test at a dose of 100 mg/kg against young chicks after 30 min; 1/1. In kind it is functional.
In series [24] the test system is Gallus gallus. Put plainly: Toxicity test (number of animals exhibiting toxicity / number of animals tested) done at a dose 100 mg/kg against young chicks after 4 hr; 4/4. Type of series: organism-based. Details: dose 100 mg/kg. The settings on record: chicken, in vivo.
The subject of series [25] is Gallus gallus. Put plainly: Anticonvulsant activity by maximal electroshock test at a dose of 30 mg/kg against young chicks after 30 min; 1/1. In kind it is functional.
In series [26] the test system is Gallus gallus. Nature of the series: Compound was evaluated for effective dose by subcutaneous pentylenetetrazole test after intraperitoneal administration of the compound; Not Effective. In kind it is functional, organism-based. The gist of the method: as §1
Series [27] relates to Gallus gallus. Nature of the series: Toxicity test (number of animals exhibiting toxicity / number of animals tested) done at a dose 100 mg/kg against young chicks after 30 min; 8/8. In kind it is organism-based. Also on record: dose 100 mg/kg. Particulars: chicken, in vivo, 0.5 h.
For series [28], the system named is Gallus gallus. Nature of the series: Compound was evaluated for effective dose by maximal electroshock test after intraperitoneal administration of the compound. Type of series: functional. Particulars: ip. The gist of the method:
as §1

Series [29] concerns Gallus gallus. Nature of the series: Anticonvulsant activity by maximal electroshock test at a dose of 100 mg/kg against young chicks after 30 min; 2/3. Type of series: functional.
For series [30], the system named is Gallus gallus. Nature of the series: Anticonvulsant activity by subcutaneous pentylenetetrazole test at a dose of 100 mg/kg against young chicks after 30 min; 0/0. Type of series: functional.
Series [31] has as its system Gallus gallus. Nature of the series: Anticonvulsant activity by subcutaneous pentylenetetrazole test at a dose of 300 mg/kg against young chicks after 30 min; 1/1. Type of series: functional.
In series [32] the test system is Gallus gallus. Nature of the series: Toxicity test (number of animals exhibiting toxicity / number of animals tested) done at a dose 100 mg/kg against young chicks after 4 hr; […]. In kind it is organism-based. Details: dose 100 mg/kg. The settings on record: chicken, in vivo.
For series [33], the system named is Gallus gallus. Put plainly: Anticonvulsant activity by maximal electroshock test at a dose of 100 mg/kg against young chicks after 30 min; 1/3. Type of series: functional.

Consider `CCC1(c2ccccc2)C(=O)NC(=O)NC1=O` [PHENOBARBITAL], for which the figures for the TPE in series [1] and in [2] were 0.5 and 1, respectively.
In the case of `CCCC(CCC)C(=O)O` [VALPROIC ACID], the values for the PI in series [3] and in series [4] were 1.57 and 2.87, respectively. Also, the TPE in series [1] and in series [2] was 0.25 throughout.
As for `O=C1CC2(CCCC2)C(=O)N1OCc1ccccc1`, the PI in [3] was determined as 4.5. The TPE is 4 in series [1] and 0.25 in [2]. For the same molecule, the TD50 in series [5] is above 500 mg/kg.
Turning to `CCC1(C)CC(=O)NC1=O` (stereo not given) [ETHOSUXIMIDE], the TPE in series [1] and in series [2] was 0.5 in each case.
On to `O=C1c2cccc3cccc(c23)C(=O)N1[O-].[Na+]`, for which the values for the TPE in series [1] and in series [2] were 4 and 0.25, respectively. In [4], the PI was found to be 0.84.
For the molecule `C=C(CON1C(=O)CCC1=O)C(=O)OC`, the “No. of animals protected/animals tested” value is on record as 8 in the series with Gallus gallus [6]; 8 in the series on Gallus gallus [7]; 8 in the series on Gallus gallus [8]; 8 in the series on Gallus gallus [9]; 1 in the series with Gallus gallus [10]; 0 with Gallus gallus [11]. Moreover, the “No. of animals protected/animals tested” value with Gallus gallus [12] came to 4; in the series with Gallus gallus [13], 7; with Gallus gallus [14], 4; in the series with Gallus gallus [15] it was 6; in the series with Gallus gallus [16], 8; in the series on Gallus gallus [17], 4. In addition, the “No. of animals protected/animals tested” value with Gallus gallus [18] was found to be 0.
`C=C(CON1C(=O)c2ccccc2C1=O)C(=O)OC`: the “No. of animals protected/animals tested” value stood at 0 with Gallus gallus [19]; 1 with Gallus gallus [20]; 1 in the series on Gallus gallus [21]; 1 in the series with Gallus gallus [22]; 1 in the series with Gallus gallus [23]; 4 with Gallus gallus [24]. Also, in the series with Gallus gallus [25], the “No. of animals protected/animals tested” value is 1. Besides, the TPE in series [1] was 4; in [2] it was 1. The PI in series [4] was determined as 0.72.
On to `NC(=O)N1c2ccccc2C=Cc2ccccc21` [CARBAMAZEPINE], for which the TPE in [1] and in series [2] was 0.25 throughout. The ED50 result with Gallus gallus [26] is “inactive”.
For `O=C1c2ccccc2C(=O)N1O`, the “No. of animals protected/animals tested” value in the series on Gallus gallus [27] was determined as 8; with Gallus gallus [24], 4; with Gallus gallus [29] it was 2; in the series with Gallus gallus [30], 0. Also, the PI in [3] came out at 0.99. The molecule further yielded an ED50 in the series on Gallus gallus [28] of 95.4 mg/kg. Further, the TPE in [1] and in series [2] was 0.25 throughout.
As for `CCOC(=O)ON1C(=O)CCC1=O`, the “No. of animals protected/animals tested” value was 1 in the series on Gallus gallus [31], 4 in the series with Gallus gallus [32] and 1 in the series with Gallus gallus [33].
With `O=C1NC(=O)C(c2ccccc2)(c2ccccc2)N1` [PHENYTOIN], the TPE in series [1] and in series [2] was 2 throughout. For the same molecule, the ED50 entry with Gallus gallus [26] is “inactive”.
